Data set [1] has as its system Rattus norvegicus. Description: Antiparkinsonian activity in 6-hydroxydopamine lesioned Wistar rat assessed as duration of rotation per 10 mins at 15.64 mg/kg, po. In kind it is functional. An outline of the steps:
(§1)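 The 6-OHDA-lesioned male Wistar rats were apomorphine-screened (>6 turns/min) and given benserazide 10 mg/kg, then a saline-vehicle dose of 63.4 µmol/kg ip or po (n=4–8). Rotations were counted per 10 min for 4 h. Duration of activity was the time turning >10 turns per 10 min, expressed as % of the L-dopa effect.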

The test system of data set [2] is Rattus norvegicus. Description: Antiparkinsonian activity in 6-hydroxydopamine lesioned Wistar rat assessed as number of rotation per 10 mins at 15.64 mg/kg, ip. In kind it is functional. The conditions noted are these: route intraperitoneal. An outline of the steps:
(§2)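 Rotometer assay in unilaterally 6-OHDA-lesioned male Wistar rats (apomorphine-confirmed, >6 turns/min). Benserazide 10 mg/kg was given, followed by compound at 63.4 µmol/kg ip or po in saline (n=4–8 per treatment). Rotations were recorded per 10 min for 240 min. Peak (maximum) rotations per 10 min were taken and expressed relative to L-dopa.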

Data set [3] has as its system Rattus norvegicus. Description: Antiparkinsonian activity in 6-hydroxydopamine lesioned Wistar rat assessed as number of rotation per 10 mins at 15.64 mg/kg, po. It is filed as functional. In a few lines:
as §2

Data set [4] concerns Rattus norvegicus. The data set is described as follows: Antiparkinsonian activity in 6-hydroxydopamine lesioned Wistar rat assessed as area under curve measured as number of rotation per 10 mins at 15.64 mg/kg, po. It is filed as functional. In a few lines:
(§3)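 Male Wistar rats were given desipramine (25 mg/kg ip) and then a unilateral 6-OHDA injection (8 µg free base) into the left medial forebrain bundle. Lesions were confirmed ≥2 weeks later by apomorphine (0.5 mg/kg sc), accepting rats with >6 turns/min. Rats (n=4–8) received benserazide 10 mg/kg and 30 min basal recording, then drug at 63.4 µmol/kg ip or po in saline. Contraversive rotations were counted per 10 min over 240 min. AUC was calculated and expressed as % of the L-dopa effect.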

Data set [5] deals with Rattus norvegicus. Description: Antiparkinsonian activity in 6-hydroxydopamine lesioned Wistar rat assessed as area under curve measured as number of rotation per 10 mins at 15.64 mg/kg, ip. In kind it is functional. The conditions noted are these: route intraperitoneal. An outline of the steps:
as §3

Data set [6] deals with Rattus norvegicus. The data set is described as follows: Antiparkinsonian activity in 6-hydroxydopamine lesioned Wistar rat assessed as duration of rotation per 10 mins at 15.64 mg/kg, ip. The conditions noted are these: route intraperitoneal. In kind it is functional. In a few lines:
as §1

Data set [7] deals with Rattus norvegicus. Description: Antiparkinsonian activity in 6-hydroxydopamine lesioned Wistar rat assessed as duration of rotation per 10 mins at 12.5 mg/kg, ip. It is filed as functional. The conditions noted are these: route intraperitoneal. An outline of the steps: as §1
The test system of data set [8] is Rattus norvegicus. Description: Antiparkinsonian activity in 6-hydroxydopamine lesioned Wistar rat assessed as duration of rotation per 10 mins at 12.5 mg/kg, po. In kind it is functional. An outline of the steps: as §1
Data set [9] has as its system Rattus norvegicus. Description: Antiparkinsonian activity in 6-hydroxydopamine lesioned Wistar rat assessed as number of rotation per 10 mins at 12.5 mg/kg, ip. In kind it is functional. The conditions noted are these: route intraperitoneal. An outline of the steps: as §2
The test system of data set [10] is Rattus norvegicus. The data set is described as follows: Antiparkinsonian activity in 6-hydroxydopamine lesioned Wistar rat assessed as number of rotation per 10 mins at 12.5 mg/kg, po. In kind it is functional. An outline of the steps: as §2
Data set [11] concerns Rattus norvegicus. The data set is described as follows: Antiparkinsonian activity in 6-hydroxydopamine lesioned Wistar rat assessed as area under curve measured as number of rotation per 10 mins at 12.5 mg/kg, po. It is filed as functional. In a few lines:
as §3

The test system of data set [12] is Rattus norvegicus. Description: Antiparkinsonian activity in 6-hydroxydopamine lesioned Wistar rat assessed as area under curve measured as number of rotation per 10 mins at 12.5 mg/kg, ip. It is filed as functional. The conditions noted are these: route intraperitoneal. An outline of the steps: as §3
Data set [13] concerns Rattus norvegicus. The data set is described as follows: Antiparkinsonian activity in 6-hydroxydopamine lesioned Wistar rat assessed as number of rotation per 10 mins at 20.1 mg/kg, ip. It is filed as functional. The conditions noted are these: route intraperitoneal. In a few lines:
as §2

Data set [14] relates to Rattus norvegicus. The data set is described as follows: Antiparkinsonian activity in 6-hydroxydopamine lesioned Wistar rat assessed as number of rotation per 10 mins at 20.1 mg/kg, po. In kind it is functional. An outline of the steps:
as §2

The test system of data set [15] is Rattus norvegicus. The data set is described as follows: Antiparkinsonian activity in 6-hydroxydopamine lesioned Wistar rat assessed as area under curve measured as number of rotation per 10 mins at 20.1 mg/kg, po. In kind it is functional. In a few lines:
as §3

The test system of data set [16] is Rattus norvegicus. Description: Antiparkinsonian activity in 6-hydroxydopamine lesioned Wistar rat assessed as area under curve measured as number of rotation per 10 mins at 20.1 mg/kg, ip. It is filed as functional. The conditions noted are these: route intraperitoneal. In a few lines: as §3
The subject of data set [17] is Rattus norvegicus. The data set is described as follows: Antiparkinsonian activity in 6-hydroxydopamine lesioned Wistar rat assessed as duration of rotation per 10 mins at 20.1 mg/kg, po. It is filed as functional. An outline of the steps:
as §1

The subject of data set [18] is Rattus norvegicus. Description: Antiparkinsonian activity in 6-hydroxydopamine lesioned Wistar rat assessed as duration of rotation per 10 mins at 20.1 mg/kg, ip. It is filed as functional. The conditions noted are these: route intraperitoneal. An outline of the steps: as §1
In data set [19] the test system is Rattus norvegicus. Description: Cmax in Wistar rat at 20.1 mg/kg, po assessed as L-dopa level. Further details: dose 20.1 mg/kg, route oral. It is filed as ADME, organism-based. The conditions noted are these: in vivo. An outline of the steps:
(§4)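 Naïve male Wistar rats (250–500 g), fasted overnight, dosed orally in 0.9% saline with benserazide (10 mg/kg) at dose equivalent to 12.5 mg/kg L-dopa. Heparinised tail-vein blood at various times; plasma extracted with 20% TFA in 10 mM metabisulphite with warfarin internal standard; L-dopa quantified by LC-MS/MS (positive ESI) against plasma standard curve 0.39–50 µM.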

For data set [20], the system named is Rattus norvegicus. Description: Apparent half life in Wistar rat at 20.1 mg/kg, po assessed as L-dopa level. It is filed as ADME, organism-based. Further details: dose 20.1 mg/kg, route oral. The conditions noted are these: in vivo. An outline of the steps: as §4
Data set [21] deals with Rattus norvegicus. Description: AUC (0 to 4 hrs) in Wistar rat at 20.1 mg/kg, po assessed as L-dopa level. In kind it is ADME, organism-based, Plasma. Also noted: time < 4 hr, dose 20.1 mg/kg, route oral. The conditions noted are these: in vivo. In a few lines: (§5)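 Naïve male Wistar rats (250–500 g), fasted overnight, dosed with compound in 0.9% saline together with benserazide (10 mg/kg), at a dose molar-equivalent to 12.5 mg/kg L-dopa. Heparinised tail-vein blood was sampled at intervals and the plasma stored at −80 °C. L-dopa was extracted with 20% TFA/10 mM metabisulphite plus warfarin internal standard and quantified by LC-MS/MS (positive ESI) against plasma standard curves.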

Data set [22] has as its system Rattus norvegicus. The data set is described as follows: Antiparkinsonian activity in 6-hydroxydopamine lesioned Wistar rat assessed as number of rotation per 10 mins at 16.53 mg/kg, ip. It is filed as functional. The conditions noted are these: route intraperitoneal. In a few lines:
as §2

For data set [23], the system named is Rattus norvegicus. Description: Antiparkinsonian activity in 6-hydroxydopamine lesioned Wistar rat assessed as number of rotation per 10 mins at 16.53 mg/kg, po. In kind it is functional. In a few lines: as §2
The test system of data set [24] is Rattus norvegicus. Description: Antiparkinsonian activity in 6-hydroxydopamine lesioned Wistar rat assessed as area under curve measured as number of rotation per 10 mins at 16.53 mg/kg, po. In kind it is functional. An outline of the steps: as §3
The test system of data set [25] is Rattus norvegicus. The data set is described as follows: Antiparkinsonian activity in 6-hydroxydopamine lesioned Wistar rat assessed as area under curve measured as number of rotation per 10 mins at 16.53 mg/kg, ip. In kind it is functional. The conditions noted are these: route intraperitoneal. In a few lines:
as §3

Data set [26] deals with Rattus norvegicus. The data set is described as follows: Antiparkinsonian activity in 6-hydroxydopamine lesioned Wistar rat assessed as duration of rotation per 10 mins at 16.53 mg/kg, po. It is filed as functional. An outline of the steps: as §1
Data set [27] relates to Rattus norvegicus. Description: Antiparkinsonian activity in 6-hydroxydopamine lesioned Wistar rat assessed as duration of rotation per 10 mins at 16.53 mg/kg, ip. It is filed as functional. The conditions noted are these: route intraperitoneal. In a few lines:
as §1

Data set [28] deals with Rattus norvegicus. Description: Antiparkinsonian activity in 6-hydroxydopamine lesioned Wistar rat assessed as number of rotation per 10 mins at 22.75 mg/kg, po. It is filed as functional.
Data set [29] relates to Rattus norvegicus. Description: Antiparkinsonian activity in 6-hydroxydopamine lesioned Wistar rat assessed as area under curve measured as number of rotation per 10 mins at 22.75 mg/kg, po. It is filed as functional. An outline of the steps: as §3
Data set [30] has as its system Rattus norvegicus. Description: Antiparkinsonian activity in 6-hydroxydopamine lesioned Wistar rat assessed as duration of rotation per 10 mins at 22.75 mg/kg, po. It is filed as functional. An outline of the steps:
as §1

The subject of data set [31] is Rattus norvegicus. Description: Antiparkinsonian activity in 6-hydroxydopamine lesioned Wistar rat assessed as number of rotation per 10 mins at 23.89 mg/kg, po. In kind it is functional.
Data set [32] concerns Rattus norvegicus. The data set is described as follows: Antiparkinsonian activity in 6-hydroxydopamine lesioned Wistar rat assessed as area under curve measured as number of rotation per 10 mins at 23.89 mg/kg, po. It is filed as functional. In a few lines:
as §3

Data set [33] has as its system Rattus norvegicus. The data set is described as follows: Antiparkinsonian activity in 6-hydroxydopamine lesioned Wistar rat assessed as duration of rotation per 10 mins at 23.89 mg/kg, po. In kind it is functional. An outline of the steps: as §1
In data set [34] the test system is Rattus norvegicus. The data set is described as follows: Cmax in Wistar rat at 23.9 mg/kg, po assessed as L-dopa level. In kind it is ADME, organism-based. Further details: dose 23.9 mg/kg, route oral. The conditions noted are these: in vivo. In a few lines:
as §4

In data set [35] the test system is Rattus norvegicus. Description: AUC (0 to 4 hrs) in Wistar rat at 23.9 mg/kg, po assessed as L-dopa level. In kind it is ADME, organism-based, Plasma. Further details: time < 4 hr, dose 23.9 mg/kg, route oral. The conditions noted are these: in vivo. In a few lines:
as §5

As usually defined, the Cmax is the peak of the concentration-time curve. A word on the AUC: it is concentration integrated over time.

Turning to `CNC(=O)[C@@H](N)Cc1ccc(O)c(O)c1.Cl`, the Time in data set [1] turned out to be 10 min; in data set [6], 0 min. The Activity was determined as 2 in data set [2], 5 in data set [3], 29 in data set [4] and 16 in data set [5].
Consider `N[C@@H](Cc1ccc(O)c(O)c1)C(=O)O` [LEVODOPA], for which the Time in data set [7] stood at 160 min; in data set [8] it was 119 min. In addition, the Activity turned out to be 104 in data set [9], 71 in data set [10], 522 in [11] and 1021 in [12].
On to `CC(=O)Oc1ccc(C[C@H](N)C(N)=O)cc1OC(C)=O.Cl`, for which the Activity came to 69 in data set [13], 107 in data set [14], 1085 in data set [15] and 838 in data set [16]. The Time in data set [17] was 147 min; in [18], 140 min. In data set [19], the Cmax came to 1.746 µg/mL. Further, the t1/2 in data set [20] is 1.62 h. For the same molecule, the AUC in data set [21] amounted to 245 µg·min/mL.
For the molecule `CCNC(=O)[C@@H](N)Cc1ccc(O)c(O)c1.Cl`, the Activity in data set [22] is given as 40; in data set [23], 39; in [24] it was 324; in [25], 117. Besides, the Time in data set [26] is 39 min; in data set [27], 18 min.
As for `CC(=O)Oc1ccc(C[C@H](N)C(=O)NC(C)C)cc1OC(C)=O.Cl`, the Activity is listed as 2 in data set [28] and 26 in data set [29]. The Time in data set [30] is reported as 0 min.
With `CCOC(=O)Oc1ccc(C[C@H](N)C(N)=O)cc1OC(=O)OCC.Cl`, the Activity is listed as 90 in data set [31] and 579 in [32]. In addition, the Time in [33] is listed as 153 min. Besides, the Cmax in [34] was found to be 0.69 µg/mL. For the same molecule, the AUC in data set [35] came to 95 µg·min/mL.

The values are drawn from ChEMBL document CHEMBL1240480, “Design, synthesis and biological evaluation of L-dopa amide derivatives as potential prodrugs for the treatment of Parkinson's disease” (Eur J Med Chem, 2010).
